Screening results as filed in PubChem.
MEKK3 PB1 HTS = MEKK3-MEK5 PB1 interaction, increase or decrease. AID 1529. binding response (% of control), % at 10 µM. bead-based flow cytometry, Alexa488-MEK5 binding to MEKK3; actives lie on both sides; 0 = blocked by unlabeled MEK5, 100 = vehicle. 290,000 tested, 1.4% active. Q99759;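 active = binding response more than 3 SD above or below the average of its plate-row segment, actives on both sides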;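 note: Alexa488 bead fluorescence after subtracting the streptavidin-only scavenger bead signal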
MEKK2mut PB1 HTS = signal of MEK5 binding to mutant human MEKK2 PB1 domain | AID 1530 | bead flow cytometry, Alexa488-MEK5 binding to MEKK2 mutant | percent response, % at 10 µM | 290,000 tested, 0.35% active; in the data active = percent response above about 24%, passing the limit was not always enough
MEKK2 WT-MEK5 = raises or lowers MEK5 binding to wildtype human MEKK2 PB1 domain | binding response (% of control), % at 10 µM | 290,000 tested, 1.1% active | bead flow cytometry, Alexa488-MEK5 binding to MEKK2 WT; actives lie on both sides; in the data active = binding response below about 67% or above about 130%
Apaf-1 inh = human Apaf-1 inhibition | O14727 | reconstituted apoptosome caspase-3 activity, DEVD-Rh110 fluorescence | inhibition, % at 20 µM | 330,000 tested, 0.71% active | AID 489030; active = inhibition of at least 40% at 20 µM;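 note: plate controls were DMSO wells for no effect and DEVD-CHO caspase inhibitor wells for full effect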
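Material: reconstituted apoptosome with Apaf-1, cytochrome c, caspase-9, procaspase-3, dATP / Buffer or medium: pH 7.5 Hepes buffer with CHAPS, BSA, DTT / Also added: cytochrome c with DEVD-Rh110 / Schedule: compound with Apaf-1, dATP, procaspase-3 30 min, then 50 min reaction, room temperature / Technique: rhodamine 110 fluorescence at Ex 480/Em 540 nm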
UBC13 polyUb = inhibitors of human UBC13 polyubiquitin chain formation | P61088 | 330,000 tested, 0.47% active | inhibition, % at 20 µM | TR-FRET; in the data active = inhibition above about 45%, passing the limit was not always enough
Target sequence (P61088 whole entry, looked up): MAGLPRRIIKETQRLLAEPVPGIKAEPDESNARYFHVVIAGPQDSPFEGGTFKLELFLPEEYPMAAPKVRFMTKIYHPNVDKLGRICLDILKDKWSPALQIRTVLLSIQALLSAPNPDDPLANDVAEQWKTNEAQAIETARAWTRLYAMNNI
UCH37 DUB inh = blocks the human deubiquitinase UCH37. Q9Y5K5. purified proteasome/UCH37, Ub-AMC cleavage fluorescence. inhibition, % (no concentration beside the values). 330,000 tested, 0.33% active;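 active = mean inhibition over replicate wells above about 20%, limit read from the data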;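 note: 0% = compound-free wells with enzyme and 100% = wells lacking proteasome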
Target sequence (Q9Y5K5 whole entry, looked up): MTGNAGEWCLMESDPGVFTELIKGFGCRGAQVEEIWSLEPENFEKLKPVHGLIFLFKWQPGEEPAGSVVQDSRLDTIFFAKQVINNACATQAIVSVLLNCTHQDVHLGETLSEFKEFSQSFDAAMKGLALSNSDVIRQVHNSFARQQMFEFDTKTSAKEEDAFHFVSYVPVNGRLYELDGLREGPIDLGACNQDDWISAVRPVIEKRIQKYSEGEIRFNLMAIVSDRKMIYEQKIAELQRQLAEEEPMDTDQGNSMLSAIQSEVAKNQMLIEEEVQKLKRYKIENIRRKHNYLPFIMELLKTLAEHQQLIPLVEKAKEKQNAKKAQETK
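Reagent: Ub-AMC substrate; assay system: Proteasome-associated human UCH37 deubiquitinase; controls: no-proteasome and no-compound wells; read-out: % inhibition of Ub-AMC cleavage fluorescence; timing: 30 min preincubation with enzyme, 25 min cleavage at room temperature; signal: AMC fluorescence from Ub-AMC cleavage, excitation 355 nm, emission 460 nm; buffer or medium: Tris-HCl pH 7.4 plus ovalbumin, ATP-MgCl2, DTT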
Apaf-1 inh conf2 = Apaf-1 inhibition, single-dose confirmed | shares compounds with Apaf-1 inh | reconstituted apoptosome, caspase-3 DEVD-Rh110 fluorescence | inhibition, % at 20 µM | 1,800 tested, 25% active | AID 504614;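 active = mean inhibition of at least 40% at 20 µM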;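 note: plate controls were DMSO wells for no effect and DEVD-CHO caspase inhibitor control wells for full effect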
Rh110 quench = Rh110 signal interference in Apaf-1 inhibitor counter-screen | shares compounds with Apaf-1 inh | Rh110 fluorescence interference, quenched caspase reaction | activation (fluorescence interference), % at 20 µM | 1,800 tested, under 10 active;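 active = signal rise of 40% or more at 20 µM, treated as a fluorescence artifact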
Apaf1 inh interf = Apaf-1 inhibitor counter-screen fluorescence artifact. AID 588538. fluorescence interference counterscreen, Apaf-1 assay format. 460 tested, under 10 active. IC50, µM. shares compounds with Apaf-1 inh; call rule not given here
* hit, by the source's call; ? = inconclusive; · = not tested or not shown. An excerpt weighted towards active compounds, which were near 3% of everything screened.

SMILES	MEKK3 PB1 HTS	MEKK2mut PB1 HTS	MEKK2 WT-MEK5	Apaf-1 inh	UBC13 polyUb	UCH37 DUB inh	Apaf-1 inh conf2	Rh110 quench	others
CCN(Cc1ccccc1)C(=O)c1cccc(S(=O)(=O)N2CCN(c3ccc(F)cc3)CC2)c1	·	·	·	42.1*	9.7	2.1	38.8	0.1
CC(C)NC(=O)NNC(=O)c1nn(-c2ccc(F)cc2)ccc1=O	103.0	0.0	98.0	-7.4	32.9	6.8	·	·
c1cc2cn[nH]c2cc1NC1CCCCCC1	106.0	4.0	109.0	52.8*	-11.5	-6.0	67.9*	6.9	Apaf1 inh interf=>100
Nc1ccc(Oc2ncccn2)cc1	97.0	0.0	95.0	43.5*	-7.2	10.1	51.5*	8.1	Apaf1 inh interf=>100
COC(=O)C1(CCSC)NC(c2ccccc2OC)C2C(=O)N(C)C(=O)C21 (stereo not given)	92.0	-2.0	87.0	3.9	5.1	1.7	·	·
CC1=NN(c2ccccc2)C(=O)/C1=C\N(O)c1ccccc1	102.0	3.0	105.0	70.5*	-42.5	12.5	30.1	2.0
CN(C)CCCNc1cc(O)c2ncccc2c1	·	·	·	77.5*	?	4.5	54.6*	3.0	Apaf1 inh interf=>100
CN1CCN(c2ccc(S(=O)(=O)N3CCCCC3)cc2NC(=O)/C=C/c2ccc(Cl)c([N+](=O)[O-])c2)CC1	·	·	·	51.2*	17.7	6.6	15.4	12.8
CCC(=NCc1ccccc1)C1=C(O)C(C(=O)OC)C(C)(C)CC1=O (stereo not given)	88.0	-10.0	94.0	-3.3	1.8	3.0	·	·
O=C(CC1Nc2cccc3cccc(c23)NC1=O)Nc1ccccc1 (stereo not given)	96.0	-3.0	97.0	96.1*	-30.4	2.3	13.9	0.6
Clc1ccccc1-c1nn2c(-c3ccncc3)nnc2s1	100.0	0.0	99.0	46.7*	6.6	-0.4	63.5*	0.3	Apaf1 inh interf=>100
CCOc1cc(NCc2ccccc2)c2ncn(C(C)C)c2c1	·	·	·	41.7*	19.9	-1.1	53.8*	6.5	Apaf1 inh interf=>100
Cc1nn(Cc2cccc(C(=O)O)c2)c(C)c1[N+](=O)[O-]	106.0	9.0	102.0	-22.6	11.3	4.9	·	·
O=C(Nc1nc2c(s1)CN(Cc1ccccc1)CC2)C1CCC1	110.0	2.0	116.0	9.5	3.0	-2.2	·	·
COCCCn1c(=O)c2sccc2n(Cc2ccccc2C)c1=O	102.0	1.0	102.0	60.1*	-6.4	5.0	8.3	4.2
COc1ccc(OC)c2[nH]c(=O)c(CCNC(=O)c3ccc4c(c3)OCO4)cc12	98.0	-4.0	99.0	9.7	-18.9	-1.0	·	·
O=C(CCc1ccccc1)NNc1cc(N2CCCCC2)nc(N2CCCCC2)n1	99.0	-5.0	97.0	60.4*	-19.7	3.8	44.5*	4.3	Apaf1 inh interf=>100
O=C(c1ccc(CSc2nc3ccncc3[nH]2)cc1)N1CCCCC1	106.0	-3.0	98.0	0.0	-5.1	4.4	·	·
COc1cc(OC)c2ccc(=O)oc2c1C(CC(=O)N1CCCC(C)C1)c1ccc2c(c1)OCO2 (stereo not given)	81.0	-16.0	84.0	7.0	-8.8	-5.8	·	·
Cc1cccc(C(=O)NC2C(=O)NNC2c2ccc(Cl)cc2)c1 (stereo not given)	106.0	-48.0	100.0	54.0*	-31.9	1.1	22.6	8.5
O=C(NC1CCCCC1)N1CCNCC1	99.0	1.0	102.0	-7.9	10.2	-0.8	·	·
Cc1cc(OC(=O)c2ccccc2)n(CCC#N)n1	99.0	1.0	97.0	43.2*	6.5	2.5	11.5	-3.5
Cc1nn(-c2ccccc2)c(N2CCCC2)c1/C=C1\N=C(c2ccc(OC(C)C)cc2)OC1=O	98.0	8.0	93.0	51.7*	-45.5	5.1	16.9	6.4
C[C@@]12CCC=C[C@H]1[C@H](c1ccc3ccccc3c1Br)N(Cc1ccccc1)C2=O	96.0	-5.0	91.0	49.2*	1.8	1.3	49.8*	3.9	Apaf1 inh interf=>100
CCC(C)Sc1ccc(-c2nc3ccc(C)cn3c2NC2CCCCC2)cc1 (stereo not given)	·	·	·	40.9*	29.1	-91.8	7.6	6.9
SMILES	MEKK3 PB1 HTS	MEKK2mut PB1 HTS	MEKK2 WT-MEK5	Apaf-1 inh	UBC13 polyUb	UCH37 DUB inh	Apaf-1 inh conf2	Rh110 quench	others
COc1ccc(-c2cc(-c3ccc(OC)cc3)[nH]n2)cc1	103.0	1.0	99.0	26.1	21.0	1.8	·	·
O=C(Nc1ccccn1)c1cc(-n2cnnc2)ccc1Cl	99.0	3.0	97.0	-12.4	-1.9	2.5	·	·
COc1ccc(NC(=O)C2(c3cccs3)CCOCC2)cc1	99.0	1.0	96.0	-15.8	-10.3	2.1	·	·
CCOC(=O)C1CCCN(Cc2ccc(OCC)cc2)C1 (stereo not given)	105.0	1.0	101.0	2.1	2.9	3.8	·	·
O=C(NCCCC1CCCC1)C1CCC(=O)N(Cc2ccc(Cl)cc2)C1 (stereo not given)	94.0	-2.0	97.0	22.5	11.2	2.0	·	·
O=C(Nc1ccccc1C(=O)NCCCn1ccnc1)c1ccccc1	101.0	10.0	105.0	-7.9	-2.0	1.5	·	·
O=C(CN1CCc2cc3c(cc2C1)OCCCO3)Nc1cccc([N+](=O)[O-])c1	97.0	-3.0	102.0	43.3*	1.2	5.5	24.7	-7.2
CN(C)c1cc(N/N=C\c2ccccc2)nc(N(C)C)n1	108.0	3.0	115.0	94.8*	-28.6	·	88.6*	6.5	Apaf1 inh interf=>100
COc1ccc(CCN2C(=O)c3[nH]nc(-c4ccccc4O)c3C2c2cccc(Cl)c2)cc1 (stereo not given)	107.0	3.0	92.0	40.9*	-6.7	1.9	10.2	12.5
c1ccc(Nc2c(-c3ccco3)nc3ccccn23)cc1	102.0	-1.0	98.0	2.8	4.4	·	·	·
COc1ccc(OCC(=O)Nc2nc3c(s2)CCCC3)cc1	104.0	5.0	111.0	7.8	4.9	1.7	·	·
C=C(C)Cc1c(C)c(C#N)c2[nH]c3ccccc3n2c1=O	103.0	3.0	104.0	62.0*	-14.1	-441.7	45.5*	5.2	Apaf1 inh interf=>100
CSc1ccccc1C(=O)NC1CCCN(c2ccc(C(F)(F)F)cn2)C1 (stereo not given)	101.0	3.0	97.0	10.2	-0.9	3.7	·	·
COCCn1c(=NC(=O)c2cccs2)sc2cc(NC(C)=O)ccc21	106.0	14.0	108.0	-7.8	5.3	-21.0	·	·
Nc1ccc(NC(=S)Nc2ccccc2)cc1	105.0	2.0	100.0	·	·	3.6	·	·
